Assays:
[1] = tested on: B16F10-hPD-L1 tumor tissue; assay: RNA-seq of B16F10-hPD-L1 tumor tissue; assay type: in vivo, mice; conditions: 15 mg/kg vs vehicle
MC38 tumor = assay: Antitumor efficacy in MC38 colon tumor-bearing mice; assay type: in vivo, C57BL/6 mice
Method in brief: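 Mice were female C57BL/6, 5–6 wk old. MC38 cells (3 × 10⁶) were injected s.c. into the right abdomen; mice were randomised at 50–70 mm³. Test compound (10 or 15 mg/kg) was given i.p. every 2 d in saline with 8% ethanol and 8% glycerin. Atezolizumab (10 mg/kg) was given i.v. every 3 d. Calipers were read every 2 d; volume = 1/2 × L × W². Mice were sacrificed after 7 doses. Body weight was followed; growth inhibition was computed against vehicle and predose volumes.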

[2] = tested on: CD4+ T cells cocultured with NCI-H1975 cells; assay: T cell response assay, CD4+ T cells cocultured with NCI-H1975 cells; assay type: cell-based, human; conditions: 48 h coculture, ELISA
Method in brief: (§1)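 Human CD4⁺ T blasts were expanded ~7 d with IL-2 (100 IU/mL) and CD3/CD28 beads (1:1), then frozen. Target cells (NCI-H1975, HEK293T-hPD-L1 or PD-L1-negative HEK293T; 10,000/well) adhered for 24 h. T cells (2 × 10⁴; E:T 2:1) were added with or without test compound or atezolizumab in complete RPMI-1640 for 48 h at 37°C, 5% CO₂. Supernatant IFN-γ and TNF-α were measured by ELISA.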

[3] = assay type: in vivo, mice
Method in brief: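 Female C57BL/6 mice bearing subcutaneous B16F10-hPD-L1 tumours were randomised and dosed daily for 1 wk with vehicle, 15 mg/kg or 50 mg/kg test compound. On day 7 after the first dose, serum GOT, GPT, ALP and ALB were measured on an automatic dry-type biochemical analyser. Deaths and toxic effects were recorded during the study.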

[4] = tested on: tumor-infiltrating lymphocytes (TILs); assay: Flow cytometry of tumor-infiltrating lymphocytes from B16F10-hPD-L1 tumors; assay type: in vivo, mice; conditions: 15 mg/kg
Method in brief: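 Tumours from B16F10-hPD-L1 mice treated with 15 mg/kg test compound or vehicle were minced and digested for 45 min at 37°C in collagenase IV (200 U/mL) plus DNase I (40 U/mL). They were then treated with EDTA for 5 min at 37°C and strained at 70 µm. Cells were stained for CD3, CD4, CD8, perforin and granzyme B and analysed by flow cytometry; mean ± SEM, unpaired t test.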

[5] = tested on: CD4+ T cells cocultured with PD-L1-negative HEK293T cells; assay type: cell-based, human; conditions: coculture with PD-L1-negative HEK293T cells, 48 h
Method in brief: as §1

[6] = tested on: spleen T lymphocyte markers; assay: Immunohistochemistry of spleen from treated tumor-bearing mice; assay type: in vivo; conditions: IHC, 15 mg/kg, vs vehicle
Method in brief: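 Spleens came from tumour-bearing mice treated with 15 mg/kg test compound or vehicle. Sections (4 µm) of 4% PFA-fixed, paraffin-embedded tissue were stained overnight at 4°C with anti-CD4, CD8 and FoxP3. HRP secondary was applied for 30 min, then DAB. Positive particles were counted per field (n = 5); mean ± SEM, unpaired t test.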

[7] = tested on: CD4+ T cells cultured alone; assay: T cell response assay, prestimulated T cells cultured alone; assay type: cell-based, human; conditions: T-lymphocytes cultured alone, 48 h
Method in brief: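 Prestimulated human CD4⁺ T cells (IL-2 100 IU/mL, CD3/CD28 beads 1:1, ~7 d expansion) were cultured alone (2 × 10⁴) with or without test compound for 48 h at 37°C, 5% CO₂. Supernatant IFN-γ and TNF-α were measured by ELISA.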

murine PD-L1 protein = murine PD-L1 protein (Mus musculus, UniProt Q9EP73); assay: SPR binding affinity to murine PD-L1
Chain of murine PD-L1 protein (Q9EP73 19-290): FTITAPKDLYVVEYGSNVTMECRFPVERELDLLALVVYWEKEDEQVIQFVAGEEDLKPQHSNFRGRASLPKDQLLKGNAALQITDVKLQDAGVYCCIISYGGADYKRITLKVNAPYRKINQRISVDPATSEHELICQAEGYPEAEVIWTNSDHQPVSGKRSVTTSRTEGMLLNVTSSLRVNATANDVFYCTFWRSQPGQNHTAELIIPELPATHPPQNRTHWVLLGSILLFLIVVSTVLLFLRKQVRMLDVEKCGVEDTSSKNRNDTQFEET
Method in brief: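 SPR running buffer was 1.05× PBS (pH 7.4) with 5% DMSO, at 25°C and 30 µL/min. DMSO solvent correction used 8 standards (4.5–5.8%). Test compound (10 mM DMSO stock) was diluted to 100–3.125 µM plus a 0 µM blank. Each cycle had 90 s injection, 120 s dissociation and 30 s buffer carryover check. Kd came from a global steady-state fit.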

splenic lymphocytes = assay type: in vivo, mice; conditions: 15 mg/kg, vs vehicle
Method in brief: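 B16F10-hPD-L1 (5 × 10⁶ s.c.) mice received 15 mg/kg test compound i.p. every 2 d or vehicle. Spleens were taken at day 24, meshed through 70 µm, ACK-lysed, and 1 × 10⁶ cells were stained for CD3, CD4, CD8 and perforin. For intracellular cytokines, 2 × 10⁶ cells were stimulated with activation cocktail (1:500) plus brefeldin A (1:1000) for 3–4 h at 37°C, then stained for CD3, CD4, IFN-γ and TNF-α. Data are mean ± SEM; unpaired t test.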

Jurkat cells = assay: Cell toxicity on Jurkat cells during flow cytometric experiments; assay type: cell-based; conditions: concentration up to 50 μM
[8] = tested on: CD4+ T cells cocultured with hPD-L1 overexpressed HEK293T cells; assay: T cell response assay, CD4+ T cells cocultured with HEK293T-hPD-L1 cells; assay type: cell-based, human; conditions: 48 h coculture
Method in brief: as §1

[9] = Stability assay in human blood plasma; assay type: in vitro ADME
Method in brief: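 Test compound at 2 µM was incubated in human plasma at 37°C. Duplicate samples were taken at 0, 10, 30, 60 and 120 min. Reactions were stopped with 50% ACN/MeOH containing tolbutamide and labetalol (200 ng/mL each).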

[10] = tested on: B16F10-hPD-L1 tumor tissue; assay: Immunohistochemistry of B16F10-hPD-L1 tumor tissue; assay type: in vivo, mice; conditions: IHC, 15 mg/kg, vs vehicle
Method in brief: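 Tumours came from B16F10-hPD-L1-bearing C57BL/6 mice given 15 mg/kg test compound or vehicle. Sections (4 µm) of 4% PFA-fixed, paraffin-embedded tissue were incubated with anti-FoxP3, anti-CD4 and anti-CD8 overnight at 4°C. HRP secondary was applied for 30 min, followed by DAB. Positive particles were counted per field.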

B16F10-hPD-L1 tumor = assay: Antitumor efficacy in B16F10-hPD-L1 tumor-bearing C57BL/6 mice; assay type: in vivo
PD-L1 = conditions: cited from earlier work
post-treatment tumors = conditions: responders; cited from earlier work
[11] = 15 and 50 mg/kg daily, day 7, vs control
[12] = flow cytometry and IHC, vs vehicle

NC(=O)c1ccccc1NC(=O)c1ccc(-c2ccccc2)cc1 [APBC, N-[2-(aminocarbonyl)phenyl][1,1′-biphenyl]-4-carboxamide]
infiltration of CD8+ T cells in the tumor ([1]; CIBERSORTx, P< 0.05): significant higher infiltration
immune pathways (antigen processing and presentation, T-cell receptor signaling, TNF signaling, Th1 and Th2 cell differentiation) ([1]; GSEA): markedly upregulated
pathways related to Glycolysis or MAPK signaling pathway ([1]; GSEA): markedly downregulated
growth of colon tumors (MC38 tumor; 10 mg/kg, after 7 times of treatment): inhibited significantly
effect on body weight (MC38 tumor; during the treatment period): no significant effect
IFN-γ level [2]: dose dependent increase
TNF-α level [2]: dose dependent increase
drug-related deaths ([3]; 1-wk, daily up to 50 mg/kg): no drug-related deaths
drug-related toxic effects ([3]; 1-wk, daily up to 50 mg/kg): no drug-related toxic effects observed
tolerability ([3]; 1-wk, daily up to 50 mg/kg): well tolerated
serum level of ALB [3, 11]: no significant changes
serum level of ALP [3, 11]: no significant changes
serum level of GOT ([3]; daily, up to 50 mg/kg, day 7): tendency to considerable decrease
serum level of GPT ([3]; daily, up to 50 mg/kg, day 7): tendency to considerable decrease
toxicity in murine models ([3]; up to 50 mg/kg): no observable toxicity
GzmB expression in CD3+ T cells of tumors ([4]; TILs, vs controls): markedly elevated
perforin expression in CD3+ T cells of tumors ([4]; TILs, vs controls): markedly elevated
CD4+ T-cell population in tumors [4, 12]: significantly increased
CD8+ T-cell population in tumors [4, 12]: significantly increased
IFN-γ and TNF-α production [5]: did not significantly affect
density of CD4+ T lymphocytes in the spleen [6]: considerably higher density
density of CD8+ T lymphocytes in the spleen [6]: considerably higher density
expression of FoxP3 in the spleen [6]: no significant changes
IFN-γ and TNF-α production [7]: did not significantly affect
Kd (murine PD-L1 protein): > 100 µM
percentage of CD3+ CD4+ T lymphocytes in the spleen (splenic lymphocytes; P < 0.001): significantly increased
percentage of CD3+ CD8+ T lymphocytes in the spleen (splenic lymphocytes; P < 0.001): significantly increased
percentage of CD3+ T lymphocytes in the spleen (splenic lymphocytes; P < 0.001): significantly increased
percentage of IFN-γ producing CD4+ T cells (splenic lymphocytes; spleen): extremely significant increase
percentage of TNF-α producing CD4+ T cells (splenic lymphocytes; spleen): extremely significant increase
perforin production from CD3+ cells (splenic lymphocytes; spleen, P< 0.01): significantly increased
cell toxicity (Jurkat cells): not observed
TNF-α level increase ([8]; 10 µM): 41.8%
TNF-α production increase ([8]; 50 μM): 86.6%
blood plasma stability [9]: relatively good
FoxP3 expression levels within tumors [10]: did not significantly change
tumor growth inhibition (B16F10-hPD-L1 tumor; 10 mg/kg intraperitoneal every 2 d, 8 treatments): 62.1%
treated animals almost tumor free (B16F10-hPD-L1 tumor; 15 mg/kg intraperitoneal every 2 d): 4 of 10
tumor growth inhibition (B16F10-hPD-L1 tumor; 15 mg/kg intraperitoneal every 2 d, 8 treatments): 82.2%
spleen (splenomegaly / spleen weight) (B16F10-hPD-L1 tumor; day 24 after tumor inoculation, vs vehicle group with splenomegaly): normal spleens

C[C@@H](O)[C@H](NC(=O)N[C@@H](CC(N)=O)c1nc([C@@H](N)CO)no1)C(=O)O [CA-170]
direct binding to PD-L1 (PD-L1): no direct binding

Atezolizumab: anti-PD-L1 antibody, positive control [reference compound]
cytokines production such as IFN-γ and TNF-α (post-treatment tumors): increased
tumor growth inhibition (B16F10-hPD-L1 tumor; 10 mg/kg tail vein injection every 3 d): 66.1%

— publication PMC7851350 (Neoplasia (New York, N.Y.), 2021)
